NadD inh: inhibitors of Staphylococcus aureus NadD | inhibition, % at 20 µM | hit rate 0.78% among 360,000 | purified NadD enzyme, colorimetric absorbance read-out; in the data active = inhibition above about 26%
HCV core dimer: blocks dimerization of HCV core protein; TR-FRET GST/Flag-core106 dimerization, 1536-well; AID 1899; hit rate 0.33% among 300,000; inhibition, % at 5 µM;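 active = inhibition above the mean of all tested compounds plus 3 SD, set per screening campaign, cut at about 45% in these data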
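System: GST/Flag-tagged HCV core106 proteins. Incubation: compound-protein-antibody incubation 4 h at 22.5 °C. Technique: HTRF with 340 nm excitation, 617/671 nm emission. Medium: KF-containing HEPES buffer, pH 7.45, DTT, CHAPS, BSA. Read-out: inhibition (%) from 671 over 617 nm ratio. Also added: Eu(K)-anti-GST 90 ng/mL plus XL665-anti-Flag 1 µg/mL.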
PP1 inh: PP1-alpha (human) inhibition in PP5 counter-screen; P62136; purified PP1alpha, OMFP fluorescence; inhibition, % at 6.7 µM; hit rate 0.9% among 320,000; AID 2235;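 active = inhibition above the mean inhibition of all tested compounds plus 3 SD, computed separately for each screening campaign, cut at about 15% in these data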
PP5 primary: inhibitors of human protein phosphatase 5 (PP5) | P53041 | purified PP5c, OMFP substrate fluorescence | inhibition, % at 6.7 µM | hit rate 0.18% among 320,000 | AID 1987;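 active = inhibition above the campaign's mean inhibition across all tested compounds plus 3 SD, cut at about 9.5% in these data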;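 also: 0% = DMSO only and 100% = 100 µM cantharidin control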
Target sequence (P53041 whole entry, looked up): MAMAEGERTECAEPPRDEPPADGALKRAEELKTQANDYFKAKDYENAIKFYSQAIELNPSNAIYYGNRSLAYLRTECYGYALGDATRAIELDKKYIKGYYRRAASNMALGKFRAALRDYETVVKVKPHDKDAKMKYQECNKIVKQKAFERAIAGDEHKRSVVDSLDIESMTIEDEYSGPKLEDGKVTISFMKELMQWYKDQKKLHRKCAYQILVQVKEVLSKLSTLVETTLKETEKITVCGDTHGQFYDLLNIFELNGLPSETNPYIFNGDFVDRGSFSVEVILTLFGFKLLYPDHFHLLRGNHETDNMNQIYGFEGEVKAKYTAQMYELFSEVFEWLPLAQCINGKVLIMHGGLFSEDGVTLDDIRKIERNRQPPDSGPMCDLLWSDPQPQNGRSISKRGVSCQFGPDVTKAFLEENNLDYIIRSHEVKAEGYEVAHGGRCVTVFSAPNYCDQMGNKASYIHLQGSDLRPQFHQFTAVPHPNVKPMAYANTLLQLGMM
CTSL1 counter: counter-screen for PFM18AAP inhibitors: inhibitors of F. hepatica cathepsin L1 | AID 1906 | inhibition, % at 5.96 µM | recombinant F. hepatica cathepsin L1, Z-Leu-Arg-MCA fluorescence | hit rate 0.49% among 300,000;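 active = inhibition above the mean of all tested compounds plus 3 SD, set per screening campaign, cut at about 17% in these data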;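 also: 0% = plate median of test compound wells and 100% = 1 µM Z-Phe-Ala-diazomethylketone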
Myeloid diff MLP: promotes myeloid progenitor differentiation; ER-HoxA9 myeloid progenitors, lysozyme-GFP differentiation, flow cytometry; calls only at 10 µM; hit rate 1% among 360,000; AID 624256;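 active = normalized GFP-positive differentiation at or above the plate's own cutoff, the solvent-only control mean plus 3 SD; inconclusive = no clear call, values can overlap the other calls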;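 also: cells exposed to compound for four days before flow analysis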
* = called active by the depositor; i = inactive; ? = inconclusive; . = no result shown; + = active, no number. Most compounds without a hit are left out; they make up all but 3.1% or so of the library.

SMILES | NadD inh | HCV core dimer | PP1 inh | PP5 primary | CTSL1 counter | Myeloid diff MLP
Cc1ccc(N2C(=O)[C@@H]3[C@H](C2=O)C2c4ccccc4C=CN2[C@@H]3C(=O)c2ccco2)c(C)c1 (some centres undefined) | 12.3 | 38.4 | 2.8 | 1.7 | 34.7* | i
CCOc1ccc(/C(O)=C2/C(=O)C(=O)N(c3ccccn3)C2c2ccc(C)cc2)c(C)c1 (centres undefined) | 26.9 | 15.7 | 17.0* | 0.7 | -0.1 | i
CC(=O)Oc1cc2c(C(=O)NCc3ccncc3)c(C)oc2c2ccccc12 | 5.7 | -18.6 | -0.7 | -0.6 | -19.6 | +
CCOC(=O)c1ccc(NC(=O)c2nc[nH]c2C(=O)NC[C@H](C)O)cc1 | 11.0 | . | . | . | . | i
CCCN(CCC)C(=O)Cn1c(=O)c2sccc2n2c(=S)sc(-c3ccccc3)c12 | 5.2 | -0.7 | 3.4 | -1.4 | -2.5 | +
CSc1nnc(N2C(=O)C(O)=C(C(=O)c3ccco3)C2c2ccccc2)s1 (centres undefined) | 2.1 | -4.6 | 2.8 | -0.8 | 0.7 | i
Cn1nc(C(=O)NNC(=O)CCc2ccccc2Cl)c2ccccc2c1=O | -3.2 | 3.9 | -5.8 | 1.1 | 1.8 | +
CCCCn1c(/C=C/c2ccco2)nc2ccccc21 | 1.6 | 44.0 | 3.8 | 1.1 | 0.5 | i
CC1(c2nnc(Cc3ccccc3)o2)CC(c2ccc(Br)cc2)=NO1 (centres undefined) | -0.4 | -4.9 | 15.6* | 0.5 | 1.6 | i
O[C@@H]1CN(CC2CCCCC2)[C@@H](c2ccc(Cl)cc2)C[C@H]1n1cc(-c2ccc(F)cc2)nn1 | -0.1 | . | . | . | . | i
COC(=O)c1ccc2c(=O)[nH]c(CCl)nc2c1 | -3.7 | -0.9 | 1.1 | -1.5 | -2.5 | i
COc1ccc2nc(SCC(=O)Nc3ccc(S(=O)(=O)N4CCCC4)cc3)c(C#N)cc2c1 | 9.3 | -32.1 | 9.8 | 5.4 | -1.0 | i
O=C(CCSc1ccc(Cl)cc1)c1ccco1 | -11.7 | -3.5 | -1.0 | 4.6 | 19.9* | i
CCOC(=O)c1c(N)sc2c1CCSC2 | 13.6 | 54.5* | 8.5 | -1.4 | -1.7 | i
Cc1ccc(C)c(S(=O)(=O)NCc2ccc(C(=O)N3CCC(Cc4ccccc4)CC3)cc2)c1 | 4.5 | 14.5 | 5.1 | 4.4 | 5.1 | +
C(=C\c1ccc2ccccc2n1)/c1ccccc1 | -5.9 | -3.1 | 2.0 | 2.6 | -1.3 | i
CN(C)c1ccc(/C=C/c2ccc3ccccc3n2)cc1 | -0.6 | -27.9 | -3.5 | 0.9 | 1.3 | i
COc1ccc(OC)c(NC(=O)c2cc3ccccc3o2)c1 | -10.8 | 5.6 | 2.9 | -4.2 | 1.8 | i
Fc1ccc(COc2cccc(CNCc3ccncc3)c2)cc1 | 2.8 | -4.4 | -6.0 | 2.5 | 1.1 | +
COc1ccc(/C=C/C(=O)NC(=S)NCc2ccccc2)cc1OC | -6.5 | 3.6 | 15.5* | 0.2 | -1.9 | i
Cc1ccc(-c2cc3ccccc3nc2N)cc1 | -9.5 | -0.3 | -0.4 | 2.3 | -11.4 | i
Cc1ccc(S(=O)(=O)NCCCCC(NC(=O)OC(C)(C)C)C(=O)O)cc1 (centres undefined) (tested in a mixture with another compound) | 7.9 | -7.4 | -2.6 | 1.2 | 4.7 | i
CC(C)CCN1C(=O)c2cccc3c(N)ccc(c23)C1=O | -4.7 | -21.6 | -9.4 | -5.0 | 2.6 | +
NC(=O)c1ccc(N=C2C(=O)Nc3ccc([N+](=O)[O-])cc32)cc1 | 1.9 | -2.2 | 1.1 | 2.1 | 108.8* | i
OCC(O)CN1CCN(c2ccccc2)CC1 (centres undefined) | -0.1 | -4.1 | -1.8 | 2.8 | 3.2 | +
OCC(O)C1OC(Oc2ccccc2)C(O)C(O)C1O (centres undefined) | -1.5 | . | . | . | . | i
COc1ccc(CN2CC(C(=O)NCCc3ccccc3)CC2=O)cc1 (centres undefined) | -1.1 | -6.0 | -2.3 | 3.4 | 17.1* | i
CCn1nc(NC(=O)Cc2ccc(OC)cc2)c2cc3cc(C)ccc3nc21 | -10.8 | -2.5 | -8.7 | -0.4 | -2.0 | i
COc1cccc(-c2nc(CS(=O)(=O)CC(=O)NCCCN3CCN(C)CC3)c(C)o2)c1 | -2.3 | 9.5 | -2.3 | 0.7 | 4.1 | i
COc1ccccc1C(=O)NC(=O)CSc1nnc(C)s1 | -1.5 | 0.5 | 2.0 | 0.4 | -1.0 | .

Compound activity as filed in PubChem.
